Rows were chosen to be rich in hits. Some 3.1% of all compounds tested hit in one or more screens of this group.
Apaf1 inhib – blocks human Apaf-1 apoptosome activity; O14727; reconstituted apoptosome caspase-3 activity, DEVD-Rh110 fluorescence; inhibition, % at 20 µM; hit rate 0.71% among 330,000; AID 489030; active = inhibition of at least 40% at 20 µM
Target sequence (O14727 whole entry, looked up): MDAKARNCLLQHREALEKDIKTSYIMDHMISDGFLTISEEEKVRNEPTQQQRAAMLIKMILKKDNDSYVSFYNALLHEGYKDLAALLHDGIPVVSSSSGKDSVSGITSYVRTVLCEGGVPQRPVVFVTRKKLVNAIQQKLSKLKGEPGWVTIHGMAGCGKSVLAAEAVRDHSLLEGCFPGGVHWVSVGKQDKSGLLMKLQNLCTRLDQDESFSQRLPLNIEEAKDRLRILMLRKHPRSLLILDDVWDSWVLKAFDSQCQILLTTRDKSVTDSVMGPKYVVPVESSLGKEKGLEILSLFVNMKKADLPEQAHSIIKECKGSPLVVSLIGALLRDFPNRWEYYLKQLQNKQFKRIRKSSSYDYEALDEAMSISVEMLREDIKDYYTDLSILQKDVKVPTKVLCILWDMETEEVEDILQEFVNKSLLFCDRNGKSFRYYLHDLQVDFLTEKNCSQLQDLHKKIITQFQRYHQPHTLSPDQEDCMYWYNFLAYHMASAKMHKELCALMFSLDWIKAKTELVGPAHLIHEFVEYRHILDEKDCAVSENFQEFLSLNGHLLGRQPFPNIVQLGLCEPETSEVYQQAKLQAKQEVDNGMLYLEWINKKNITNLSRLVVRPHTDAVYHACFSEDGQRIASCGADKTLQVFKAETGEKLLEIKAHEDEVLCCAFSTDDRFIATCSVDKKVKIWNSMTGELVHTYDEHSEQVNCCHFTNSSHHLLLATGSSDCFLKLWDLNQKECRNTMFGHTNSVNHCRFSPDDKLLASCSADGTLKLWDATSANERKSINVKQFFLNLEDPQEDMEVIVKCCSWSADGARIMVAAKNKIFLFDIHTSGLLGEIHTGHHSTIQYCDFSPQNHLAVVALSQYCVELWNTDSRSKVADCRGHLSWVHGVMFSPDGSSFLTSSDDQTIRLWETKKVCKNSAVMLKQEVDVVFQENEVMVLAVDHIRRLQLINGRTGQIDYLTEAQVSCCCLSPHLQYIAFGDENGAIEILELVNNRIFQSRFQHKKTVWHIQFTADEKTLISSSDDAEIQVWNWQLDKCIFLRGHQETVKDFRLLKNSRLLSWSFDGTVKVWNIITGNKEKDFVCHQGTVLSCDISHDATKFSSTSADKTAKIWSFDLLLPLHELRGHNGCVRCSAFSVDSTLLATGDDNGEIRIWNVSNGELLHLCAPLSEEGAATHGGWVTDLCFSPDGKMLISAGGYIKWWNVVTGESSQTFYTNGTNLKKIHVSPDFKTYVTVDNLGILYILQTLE
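Material: biochemical Apaf-1 apoptosome reconstitution. Medium: Hepes buffer, pH 7.5. Also added: cytochrome c activation, bis-DEVD rhodamine 110 substrate. Timing: 30 min compound preincubation, 50 min activation, room temperature. Measured by: rhodamine 110 fluorescence at Ex 480/Em 540 nm.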
PAFAH1B2 inh – inhibitors of human PAFAH1B2; P68402; recombinant PAFAH1B2, FP-rhodamine activity probe, fluorescence polarization; hit rate 1.2% among 340,000; AID 492953; inhibition, % at 3.39 µM;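 active = inhibition above the mean of all tested compounds plus 3 SD, cut at about 24% in these data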
PAFAH2 inh – PAFAH2 (human) inhibition; hit rate 0.99% among 340,000; recombinant PAFAH2, FP-rhodamine activity probe, fluorescence polarization; Q99487; AID 492956; inhibition, % at 3.39 µM;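 active = inhibition above the mean over all tested compounds plus 3 SD, cut at about 30% in these data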;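 note: inhibitors block probe labeling of enzyme so polarization drops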
PAFAH1B3 FP inh – blocks human PAF acetylhydrolase 1B catalytic subunit 3 | Q15102 | recombinant PAFAH1B3, FP-rhodamine probe, fluorescence polarization | inhibition, % at 3.39 µM | hit rate 0.28% among 340,000 | AID 492972;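 active = inhibition above the screen-wide average of all tested compounds plus 3 SD, cut at about 25% in these data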
pPAFAH inh – inhibitors of human plasma PAF acetylhydrolase (pPAFAH). recombinant pPAFAH, FP-rhodamine probe fluorescence polarization. Q13093. AID 463082. hit rate 1.5% among 330,000. inhibition, % at 3.39 µM;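 active = inhibition above the mean inhibition across the screen plus 3 SD, cut at about 25% in these data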;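 note: inhibitors block binding of the rhodamine activity-based probe so polarization drops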
A number is an active result; n = inactive; x = no result given.

SMILES	Apaf1 inhib	PAFAH1B2 inh	PAFAH2 inh	PAFAH1B3 FP inh	pPAFAH inh
O=C(O)CN1C(=O)C2C3CC(C2C1=O)C1C(c2ccc(F)cc2)c2sc(=O)[nH]c2SC31 (configuration not stated)	n	54	n	n	n
CCOc1ccc(OCCC(=O)OCC(=O)NNC(=O)c2ccccc2)cc1	n	n	n	n	27.8
Cc1ccc(CNC(=O)C2CCCN2S(=O)(=O)c2ccc(Cl)cc2)cc1 (configuration not stated)	n	n	n	n	n
COc1cccc2c1C(=O)c1c(O)c3c(c(O)c1C2=O)C[C@@](O)(C(=O)CO)C[C@@H]3OC1CC(N)C(O)C(C)O1 (some centres not stated)	x	52	54	52	x
Cc1ccc(NS(=O)(=O)c2cc([N+](=O)[O-])ccc2NNC(=S)Nc2cccc(Cl)c2)c(C)c1	x	41	n	n	n
CC1(O)C(=O)C=C2C=C(c3ccc(C#N)cc3)OC=C2C1=O (configuration not stated)	n	x	x	x	57
Cc1nnsc1C(=O)N/N=C/c1ccccc1	n	n	n	n	n
CNC(=O)c1ccsc1NC(=O)C1CCN(S(=O)(=O)c2ccc(Cl)s2)CC1	n	26.9	n	n	n
Cc1ccc(-c2ccc(/C=N/N3C(=O)C4C5C=CC(CC5)C4C3=O)o2)c([N+](=O)[O-])c1 (configuration not stated)	n	n	n	n	25
O=C(Nc1nncs1)C1CC(=O)N(CCc2ccc(F)cc2)C1 (configuration not stated)	n	n	n	n	n
O=c1cc(C(F)(F)F)nc(SC/C=C/c2ccccc2)[nH]1	n	n	n	n	n
CS(=O)(=O)c1ccc(C(=O)OCC(=O)Nc2cccc(S(=O)(=O)N3CCCC3)c2)cc1	n	n	n	n	n
CN(C)C(=O)c1ccc2c(c1[N+](=O)[O-])C(=O)c1ccccc1C2=O	n	n	n	n	n
O=C(CN1C(=O)C2CCCCC2C1=O)OCC(=O)c1ccc(Cl)s1 (configuration not stated)	n	n	40	n	26
O=C(CN1CCN(S(=O)(=O)c2ccc(Br)s2)CC1)NC1CCCCC1	x	30.2	n	n	x
COc1ccccc1/C(C)=N/Oc1cc(N)cc([N+](=O)[O-])c1	n	n	n	n	n
COc1ccc(NS(=O)(=O)c2cc(C(=O)NNC(=O)c3ccncc3)ccc2OC)c(OC)c1	n	x	x	x	n
CN(C)S(=O)(=O)c1ccc(C(=O)Nc2ccc3nc(N4CCOCC4)sc3c2)cc1	n	n	n	n	n
Cc1ccc(NC(=O)CN(C)C(=O)c2cc(-c3cccs3)nn2-c2ccccc2)cc1	n	n	n	n	n
Cc1ccc(CN2CC(C(=O)N3CCN(S(=O)(=O)c4cc(C)ccc4C)CC3)CC2=O)cc1 (configuration not stated)	n	n	n	n	n
O=S(=O)(Nc1ccccc1Cl)c1ccc(NS(=O)(=O)c2cccs2)cc1	n	n	n	n	26.0
O=c1c2c3c(sc2[nH]c(=S)n1Cc1ccco1)CCC3	n	n	n	n	25
Cc1ccc(/C=C2/Sc3ccc(C(=O)NCc4ccccn4)cc3NC2=O)cc1	n	n	n	n	n
CC(CCc1ccccc1)NC(=O)Cn1cccc1C(=O)c1ccccc1 (configuration not stated)	n	n	n	n	n
CCOC(=O)c1c(C)[nH]c(O)c1C=Nc1ccc(C(F)(F)F)cc1	n	n	n	31.3	n
SMILES	Apaf1 inhib	PAFAH1B2 inh	PAFAH2 inh	PAFAH1B3 FP inh	pPAFAH inh
Cc1ccc(NS(=O)(=O)c2ccc(NC(=O)c3ccccc3C(=O)O)cc2)cc1C	n	x	x	x	26
Cc1ccc(-n2c(CCC(=O)O)ccc2-c2cccs2)cc1C	n	n	n	n	29
COc1ccc(/C=N/NC(=O)c2cc(C34CC5CC(CC(C5)C3)C4)[nH]n2)cc1O	n	29	n	n	n
O=C(NNC(=O)c1ccccc1O)c1ccc(-c2ccc([N+](=O)[O-])cc2)o1	n	n	39	n	32
N#CC1=C(c2ccc(-c3ccccc3)cc2)COC1=O	n	n	n	n	26
N/N=C/C(=N\Nc1ccc(Cl)cc1)C(=O)c1ccncc1	n	n	n	n	n
Cc1ccc(S(=O)(=O)N2CCN(C(=O)COC(=O)COc3ccccc3C(C)C)CC2)c(C)c1	x	n	n	n	x
CC(NC(=O)COC(=O)/C=C/c1cccc(C(F)(F)F)c1)c1ccccc1 (configuration not stated)	n	n	n	n	n
COc1cc2c(cc1OC)CN(C(=O)C1CCN(S(=O)(=O)c3ccccc3F)CC1)CC2	n	n	n	n	n
CCC1=NN2C(=N)/C(=C\c3cccn3-c3ccc(Cl)cc3)C(=O)N=C2S1	n	41.5	n	n	n
CCN(C(=O)CSc1ncccc1C(=O)O)C1CCCCC1	n	29	n	n	n
COc1ccccc1CN(C)CC(=O)NC1CCCc2ccccc21 (configuration not stated)	n	n	n	n	n
Cc1cc(C)cc(NC(=O)COC(=O)CCC2CCCC2)c1	n	n	n	n	n
O=C(Nc1ccc(Br)cc1)c1cccc(S(=O)(=O)Nc2cnc3ccccc3c2)c1	n	n	n	n	27
C/C(CCc1ccco1)=N\NC(=O)CNc1cccc2ccccc12	n	n	n	n	n
CCCCCCCCCCCCCCCC[N+](C)(C)CC	87	n	n	n	n
Cc1ccc(N2CC(C(=O)Nc3nnc(SCc4ccccn4)s3)CC2=O)cc1 (configuration not stated)	n	n	n	n	n
CCC(C)(C)C1CCc2[nH]nc(C(=O)NCCNC(=O)OC(C)(C)C)c2C1 (configuration not stated)	n	28	n	n	n
Nc1nnc(CSCc2ccc(Cl)cc2)s1	n	28	n	n	n
Cc1ccc(NC(=O)Cc2nc(CCl)cs2)cc1	n	n	n	n	31.5
O=C(N/N=C/c1ccc([N+](=O)[O-])o1)c1sc2ccccc2c1Cl	n	n	n	n	31
O=C(Nc1ccc(Cl)cc1)Nc1ccccc1NS(=O)(=O)c1cccs1	n	26.5	n	n	n
N#CC1=C(N)C2=CCCC[C@H]2[C@H](c2ccc(Br)cc2)C1(C#N)C#N	x	n	n	n	28
O=C(NNC(=O)c1ccccc1O)c1ccc(Cl)c(S(=O)(=O)N2CCCCC2)c1	n	n	n	n	n
Cc1ccc(CNC(=O)COC(=O)c2cc(C)oc2C)cc1	n	n	n	n	n
SMILES	Apaf1 inhib	PAFAH1B2 inh	PAFAH2 inh	PAFAH1B3 FP inh	pPAFAH inh
O=c1c(Cc2ccc(Cl)cc2)c(O)ccn1Cc1cccc(Cl)c1	n	n	n	n	n
Cc1ccc(C)c(NC(=O)CN(C)C(=O)c2ccccc2OCc2ccccc2Cl)c1	n	n	n	n	n
O=c1[nH]c(C2CCN(S(=O)(=O)/C=C/c3ccccc3)CC2)nc2c1nnn2Cc1ccccc1	n	n	n	n	n
O=c1[nH]c2c(s1)C(c1ccc(O)cc1)C1C3CCC(C3)C1S2 (configuration not stated)	n	27.4	n	n	n
COC(=O)Cc1c(O)ccn(Cc2ccc(OC)c(OC)c2)c1=O	n	n	n	n	n
Cc1ccc(C)c(N2CCN(C(=O)c3ccc4nc(-c5ccco5)c(-c5ccco5)nc4c3)CC2)c1	n	n	n	n	31
O=C(O)c1cccc(S(=O)(=O)Nc2ccc3oc(=O)sc3c2)c1	n	27	n	n	n
O=c1[nH]c2c(s1)C(c1cccnc1)C1C3CCC(C3)C1S2 (configuration not stated)	n	n	n	n	n

Assay outcomes from PubChem BioAssay.
